The target in experiment [1] is T1, PfSENP1 (Plasmodium falciparum, UniProt Q8I583). The experiment in a line: SENP fluorogenic substrate. It counts as biochemical. As to conditions: read-out: IC50 PfSENP1; substrate QTGG-AFC.
The target of experiment [2] is T2, hSENP1 (Homo sapiens, UniProt Q9P0U3).
T2 sequence (Q9P0U3 419-644 limits assumed): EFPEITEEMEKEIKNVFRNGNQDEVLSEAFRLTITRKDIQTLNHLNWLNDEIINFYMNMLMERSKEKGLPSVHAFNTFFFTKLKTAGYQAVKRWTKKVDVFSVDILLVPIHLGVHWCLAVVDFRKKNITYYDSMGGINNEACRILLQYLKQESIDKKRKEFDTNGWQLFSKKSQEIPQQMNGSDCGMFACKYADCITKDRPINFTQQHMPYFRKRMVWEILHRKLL
The experiment in a line: SENP fluorogenic substrate. As to conditions: read-out: IC50 hSENP1; substrate QTGG-AFC. The format is biochemical.

Experiment [3] deals with T3, hSENP2 (Homo sapiens, UniProt Q9HC62).
T3 sequence (Q9HC62 1-589): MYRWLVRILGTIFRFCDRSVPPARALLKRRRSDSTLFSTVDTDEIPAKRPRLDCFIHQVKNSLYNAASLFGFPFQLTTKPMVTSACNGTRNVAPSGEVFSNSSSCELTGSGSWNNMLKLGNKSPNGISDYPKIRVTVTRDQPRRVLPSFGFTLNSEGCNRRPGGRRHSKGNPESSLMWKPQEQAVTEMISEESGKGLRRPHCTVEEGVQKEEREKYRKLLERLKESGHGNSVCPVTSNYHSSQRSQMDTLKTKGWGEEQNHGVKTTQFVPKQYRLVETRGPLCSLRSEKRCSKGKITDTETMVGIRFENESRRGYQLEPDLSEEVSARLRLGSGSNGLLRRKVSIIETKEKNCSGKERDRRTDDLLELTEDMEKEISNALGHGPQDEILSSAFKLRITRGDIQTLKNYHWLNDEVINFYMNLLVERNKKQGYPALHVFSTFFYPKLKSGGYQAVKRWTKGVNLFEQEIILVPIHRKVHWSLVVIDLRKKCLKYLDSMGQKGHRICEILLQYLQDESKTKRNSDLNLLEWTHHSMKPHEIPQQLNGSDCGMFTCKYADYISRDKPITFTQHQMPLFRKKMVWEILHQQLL
The experiment in a line: SENP fluorogenic substrate. As to conditions: read-out: IC50 hSENP2; substrate QTGG-AFC. The format is biochemical.

The target of experiment [4] is T4, hSENP6 (Homo sapiens, UniProt Q9GZR1).
T4 sequence (Q9GZR1 1-1112): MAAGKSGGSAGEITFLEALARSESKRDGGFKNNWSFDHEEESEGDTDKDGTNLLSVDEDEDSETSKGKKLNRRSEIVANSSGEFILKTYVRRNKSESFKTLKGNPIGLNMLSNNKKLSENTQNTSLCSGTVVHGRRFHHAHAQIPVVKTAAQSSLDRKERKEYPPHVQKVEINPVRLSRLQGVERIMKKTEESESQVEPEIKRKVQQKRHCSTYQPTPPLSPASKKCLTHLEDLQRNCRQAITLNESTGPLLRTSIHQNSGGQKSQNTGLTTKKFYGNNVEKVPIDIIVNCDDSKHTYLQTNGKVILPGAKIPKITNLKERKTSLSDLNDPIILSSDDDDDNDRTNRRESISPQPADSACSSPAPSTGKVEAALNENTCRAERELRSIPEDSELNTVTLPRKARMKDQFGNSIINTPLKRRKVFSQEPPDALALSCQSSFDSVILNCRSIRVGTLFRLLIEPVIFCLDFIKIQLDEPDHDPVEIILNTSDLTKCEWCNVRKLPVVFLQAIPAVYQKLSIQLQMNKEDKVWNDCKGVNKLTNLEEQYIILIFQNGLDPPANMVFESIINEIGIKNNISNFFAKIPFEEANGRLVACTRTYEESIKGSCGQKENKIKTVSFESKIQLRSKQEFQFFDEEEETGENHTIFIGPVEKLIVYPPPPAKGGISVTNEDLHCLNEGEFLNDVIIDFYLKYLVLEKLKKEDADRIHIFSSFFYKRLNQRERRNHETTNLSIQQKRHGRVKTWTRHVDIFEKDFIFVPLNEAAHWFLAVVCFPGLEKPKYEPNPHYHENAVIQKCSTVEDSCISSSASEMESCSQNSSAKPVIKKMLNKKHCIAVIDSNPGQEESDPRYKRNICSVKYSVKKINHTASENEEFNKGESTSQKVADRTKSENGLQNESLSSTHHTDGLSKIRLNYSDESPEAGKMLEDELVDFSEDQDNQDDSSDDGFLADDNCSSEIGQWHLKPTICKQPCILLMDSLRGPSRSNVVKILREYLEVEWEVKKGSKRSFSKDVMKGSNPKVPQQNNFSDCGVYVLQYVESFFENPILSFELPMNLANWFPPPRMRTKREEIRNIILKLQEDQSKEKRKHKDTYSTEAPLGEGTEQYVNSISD
The experiment in a line: SENP fluorogenic substrate. It counts as biochemical. As to conditions: read-out: IC50 hSENP6; substrate LRGG-AFC.

Experiment [5] deals with T5, hSENP8 (deNEDDylase) (Homo sapiens, UniProt Q96LD8).
T5 sequence (Q96LD8 1-212): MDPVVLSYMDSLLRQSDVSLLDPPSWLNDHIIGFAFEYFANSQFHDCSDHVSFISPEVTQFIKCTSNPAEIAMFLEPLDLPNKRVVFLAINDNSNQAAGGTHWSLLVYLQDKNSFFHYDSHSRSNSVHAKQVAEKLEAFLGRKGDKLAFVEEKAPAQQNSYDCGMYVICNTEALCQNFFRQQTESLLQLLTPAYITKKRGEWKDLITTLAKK
The experiment in a line: fluorogenic substrate. As to conditions: read-out: IC50 hSENP8 (deNEDDylase); substrate LRGG-AFC. The format is biochemical.

In experiment [6] the target is T6, UCH-L3 (Homo sapiens, UniProt P15374).
T6 sequence (P15374 1-230): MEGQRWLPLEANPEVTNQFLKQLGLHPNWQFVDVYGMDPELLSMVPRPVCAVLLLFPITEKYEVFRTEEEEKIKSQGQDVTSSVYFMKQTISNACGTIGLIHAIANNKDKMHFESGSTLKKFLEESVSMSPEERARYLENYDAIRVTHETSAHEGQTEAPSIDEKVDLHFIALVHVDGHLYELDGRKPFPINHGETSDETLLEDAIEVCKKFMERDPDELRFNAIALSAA
In words: DUB fluorogenic substrate. The format is biochemical. As to conditions: read-out: IC50 UCH-L3; substrate LRGG-AFC.

Experiment [7] concerns the target T1, PfSENP1. In words: PfSUMO-pro cleavage assay with recombinant PfSENP1. The format is biochemical. As to conditions: gel assay; VEA-260 0–200 µM; JCP analogs 0–300 µM; NEM 10 mM. Put shortly:
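Recombinant PfSENP1, His6-tagged (imidazole-eluted) or untagged (released from CPD fusion with 100 µM InsP6), expressed in E. coli BL21(DE3) for 3 hr at 30°C after 0.1 mM IPTG induction. Enzyme pretreated with test compound or 10 mM N-ethylmaleimide; for the 0–200 µM series, PfSENP1 was 100 nM. PfSUMO-pro then added; reactions run on SDS-PAGE with Coomassie-type staining. No-enzyme substrate lane served as control.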

Experiment [8] concerns PfSENP activity in parasite lysates. The experiment in a line: PfSUMO-pro processing assay in parasite lysates. The format is biochemical, Plasmodium falciparum. As to conditions: mixed stage lysates; VEA-260 0–200 µM; NEM 10 mM; hSUMO-VS 10 µM. A digest of the protocol:
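Soluble mixed-stage parasite lysate was pretreated with test compound, NEM or hSUMO-VS, then given PfSUMO-pro substrate. For the library screen, 10 µg lysate was preincubated 30 min at room temperature with 100 µM (final) test compound from a DMSO stock. PfSUMO-pro was then added at 10 µM final for 1 h at 37°C. Reactions were quenched with SDS loading dye, resolved by SDS-PAGE and stained with Gelcode Blue. Controls were DMSO-treated lysate and substrate without lysate.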

The target of experiment [9] is T1, PfSENP1. In words: Reversibility of PfSENP1 inhibition. The format is biochemical. As to conditions: 200 µM inhibitor, 2 hr 37°C, then dilution and Ni-NTA enrichment. Put shortly:
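PfSENP1 (200 nM) exposed to test compound (200 µM), N-ethylmaleimide (10 mM) or DMSO for 2 hr at 37°C. Input sample taken. Treated enzyme then diluted, recaptured on Ni2+-NTA and eluted with 300 mM imidazole. Input and eluate each added to PfSUMO-pro; cleavage resolved by SDS-PAGE with protein stain.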

Experiment [10] has as its system falcipains 1/2/3. The experiment in a line: Competition for labeling with activity-based probes. As to conditions: mixed-stage lysates; VEA-260 0–250 µM. The format is biochemical, Plasmodium falciparum. Put shortly: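 Mixed-stage P. falciparum total lysates were pretreated with test compound (0–250 µM), or with unlabelled DCG-04 (100 µM) as a competition control, then labelled with 125I-DCG-04. Proteins were resolved by SDS-PAGE, and residual probe labelling was read by autoradiography.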

Usually IC50 stands for the concentration that inhibits the measured activity by half.

Molecules are shown by their SMILES.

Regarding `O=C(O)c1cccc(C(=O)NCc2ccc(C(=O)NNC(=O)[C@H]3O[C@@H]3C(=O)N(Cc3cccc4ccccc34)Cc3cccc4ccccc34)cc2)c1` [VEA-260], the IC50 in experiment [1] is 16.2 µM; in experiment [2], 7.1 µM; in experiment [3], 3.7 µM; in [4], above 100 µM; in experiment [5], 9.1 µM; in [6], around 100 µM. Also, the “inhibition of PfSUMO-pro cleavage by recombinant PfSENP1” value in experiment [7] is recorded as “as potent as the original JCP-666”. For the same molecule, the “inhibition of PfSENP activity in parasite lysates” value in [8] was “as potent as the original JCP-666”. For the same molecule, the “reversibility of PfSENP1 inhibition” value in experiment [9] is reported as “irreversible inhibitor”. Also, in experiment [10], the “inhibition of falcipains (residual probe labeling)” value was “did not inhibit any of the falcipains”.
In the case of `CCN1C(=O)C=CC1=O` [NEM, N-ethylmaleimide, reference compound], the “inhibition of PfSUMO-pro cleavage by recombinant PfSENP1” value in experiment [7] is “cleavage was inhibited”. Also, the “inhibition of PfSENP activity in parasite lysates” value in experiment [8] is listed as “processing activity could be blocked”.
